Results: ChEMBL document CHEMBL3102806, “1,2,4-Triazole/oxime hybrids as new strategy for nitric oxide donors: Synthesis, anti-inflammatory, ulceroginicity and antiproliferative activities” (Eur J Med Chem, 2014)

Key:
MOLT-4 = assay: Growth inhibition of human MOLT4 cells assessed as cell growth at 10^-5 M after 48 hrs by sulforhodamine B assay relative to control; format: functional; conditions: MOLT-4, 48 h, read-out: Activity
Method in brief: (§1)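 NCI primary screen, one-dose format across about 60 human tumour cell lines. Single addition at 10^-5 M with 48 h incubation; SRB protein-binding dye end point read spectrophotometrically. Reported as percent growth of treated cells versus untreated controls.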

U-251 = assay: Growth inhibition of human U251 cells assessed as cell growth at 10^-5 M after 48 hrs by sulforhodamine B assay relative to control; format: functional; conditions: U-251, 48 h, read-out: Activity
Method in brief: (§2)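 NCI primary screen across about 60 human tumour cell lines. Single dose of 10^-5 M, cultures incubated 48 h, end point by sulforhodamine B protein staining read spectrophotometrically. Results are given as percent growth of treated cells relative to untreated control cells.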

Rattus norvegicus [1] = assay: Antiinflammatory activity in albino rat assessed as inhibition of carrageenan-induced paw edema at 0.28 mmol/kg, po administered 30 mins prior to carrageenan-challenge measured after 3 hrs relative to control; format: functional
Method in brief: (§3)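 Male albino rats in groups of four were fasted 24 h with water allowed. Dosing was oral at 0.28 mmol/kg, suspended in 0.5% w/v CMC; controls got CMC alone. After 30 min, 0.1 ml of 1% carrageenan in saline went subplantar into the right hind paw and saline into the left. Paw thickness was read by caliper before and at 1–5 h. % inhibition = [(VR−VL)control−(VR−VL)treated]/(VR−VL)control ×100. Mean ± SEM, n = 4, one-way ANOVA vs control.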

HT-29 = assay: Growth inhibition of human HT-29 cells assessed as cell growth at 10^-5 M after 48 hrs by sulforhodamine B assay relative to control; format: functional; conditions: HT-29, 48 h, read-out: Activity
Method in brief: (§4)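 NCI ~60 human tumour cell line screen. Single concentration of 10^-5 M added to cultures for 48 h. End point by sulforhodamine B protein staining read spectrophotometrically. Percent growth relative to untreated control cells.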

[2] = Growth inhibition of human HOP92 cells assessed as cell growth at 10^-5 M after 48 hrs by sulforhodamine B assay relative to control; format: functional; conditions: HOP-92, 48 h, read-out: Activity; method in brief: as §4
DU-145 = assay: Growth inhibition of human DU145 cells assessed as cell growth at 10^-5 M after 48 hrs by sulforhodamine B assay relative to control; format: functional; conditions: DU-145, 48 h, read-out: Activity; method in brief: as §4
[3] = Growth inhibition of human UO31 cells assessed as cell growth at 10^-5 M after 48 hrs by sulforhodamine B assay relative to control; format: functional; conditions: UO-31, 48 h, read-out: Activity; method in brief: as §2
KM12 = assay: Growth inhibition of human KM12 cells assessed as cell growth at 10^-5 M after 48 hrs by sulforhodamine B assay relative to control; format: functional; conditions: KM12, 48 h, read-out: Activity; method in brief: as §1
NCI-H226 = assay: Growth inhibition of human NCI-H226 cells assessed as cell growth at 10^-5 M after 48 hrs by sulforhodamine B assay relative to control; format: functional; conditions: NCI-H226, 48 h, read-out: Activity; method in brief: as §1
SNB-75 = assay: Growth inhibition of human SNB75 cells assessed as cell growth at 10^-5 M after 48 hrs by sulforhodamine B assay relative to control; format: functional; conditions: SNB-75, 48 h, read-out: Activity; method in brief: as §2
[4] = Induction of nitric oxide release in phosphate buffer at 10^-4 M at pH 7.4 after 1 hr by Griess colorimetric method in presence of N-acetylcysteine; format: physicochemical; conditions: pH 7.4, 1 h, 100 µM
Method in brief: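 Final drug concentration 10^-4 M, added from DMF into 1:1 50 mM phosphate buffer (pH 7.4)/MeOH containing 5 × 10^-4 M N-acetylcysteine, at 37 °C. Nitrite read with Griess reagent after 10 min at room temperature, absorbance at 546 nm. Calibration with sodium nitrite standards (10–80 nmol/ml). Reported as mol NO per mol, n = 4 reaction mixtures.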

786-0 = assay: Growth inhibition of human 786-0 cells assessed as cell growth at 10^-5 M after 48 hrs by sulforhodamine B assay relative to control; format: functional; conditions: 786-0, 48 h, read-out: Activity; method in brief: as §4
[5] = Growth inhibition of human OVCAR4 cells assessed as cell growth at 10^-5 M after 48 hrs by sulforhodamine B assay relative to control; format: functional; conditions: OVCAR-4, 48 h, read-out: Activity; method in brief: as §1
SF-268 = assay: Growth inhibition of human SF268 cells assessed as cell growth at 10^-5 M after 48 hrs by sulforhodamine B assay relative to control; format: functional; conditions: SF-268, 48 h, read-out: Activity; method in brief: as §1
NCI-H322M = assay: Growth inhibition of human NCI-H322M cells assessed as cell growth at 10^-5 M after 48 hrs by sulforhodamine B assay relative to control; format: functional; conditions: read-out: Activity; method in brief: as §1
SK-OV-3 = assay: Growth inhibition of human SKOV3 cells assessed as cell growth at 10^-5 M after 48 hrs by sulforhodamine B assay relative to control; format: functional; conditions: SK-OV-3, 48 h, read-out: Activity; method in brief: as §2
MCF7 = assay: Growth inhibition of human MCF7 cells assessed as cell growth at 10^-5 M after 48 hrs by sulforhodamine B assay relative to control; format: functional; conditions: MCF7, 48 h, read-out: Activity; method in brief: as §1
RPMI-8226 = assay: Growth inhibition of human RPMI8226 cells assessed as cell growth at 10^-5 M after 48 hrs by sulforhodamine B assay relative to control; format: functional; conditions: RPMI-8226, 48 h, read-out: Activity; method in brief: as §1
[6] = Growth inhibition of human UACC257 cells assessed as cell growth at 10^-5 M after 48 hrs by sulforhodamine B assay relative to control; format: functional; conditions: UACC-257, 48 h, read-out: Activity; method in brief: as §2
MDA-MB-231 = assay: Growth inhibition of human MDA-MB-231 cells assessed as cell growth at 10^-5 M after 48 hrs by sulforhodamine B assay relative to control; format: functional; conditions: MDA-MB-231, 48 h, read-out: Activity; method in brief: as §1
CAKI-1 = assay: Growth inhibition of human CAKI-1 cells assessed as cell growth at 10^-5 M after 48 hrs by sulforhodamine B assay relative to control; format: functional; conditions: CAKI-1, 48 h, read-out: Activity; method in brief: as §4
Rattus norvegicus [7] = assay: Antiinflammatory activity in albino rat assessed as inhibition of carrageenan-induced paw edema at 0.28 mmol/kg, po administered 30 mins prior to carrageenan-challenge measured after 5 hrs relative to control; format: functional; method in brief: as §3
IGROV-1 = assay: Growth inhibition of human IGROV1 cells assessed as cell growth at 10^-5 M after 48 hrs by sulforhodamine B assay relative to control; format: functional; conditions: IGROV-1, 48 h, read-out: Activity; method in brief: as §4
[8] = Growth inhibition of human NCI-ADR-RES cells assessed as cell growth at 10^-5 M after 48 hrs by sulforhodamine B assay relative to control; format: functional; conditions: read-out: Activity; method in brief: as §1
SW-620 = assay: Growth inhibition of human SW620 cells assessed as cell growth at 10^-5 M after 48 hrs by sulforhodamine B assay relative to control; format: functional; conditions: SW-620, 48 h, read-out: Activity; method in brief: as §2
OVCAR-8 = assay: Growth inhibition of human OVCAR8 cells assessed as cell growth at 10^-5 M after 48 hrs by sulforhodamine B assay relative to control; format: functional; conditions: OVCAR-8, 48 h, read-out: Activity; method in brief: as §1

Row | SMILES | growth at 10 µM (MOLT-4) [%] | growth at 10 µM (U-251) [%] | inhibition in vivo at 280 µmol/kg (Rattus norvegicus [1]) [%] | growth at 10 µM (HT-29) [%] | growth at 10 µM [2] [%] | growth at 10 µM (DU-145) [%] | growth at 10 µM [3] [%] | growth at 10 µM (KM12) [%] | growth at 10 µM (NCI-H226) [%] | growth at 10 µM (SNB-75) [%] | Activity [4] [mol/mol] | growth at 10 µM (786-0) [%] | growth at 10 µM [5] [%] | growth at 10 µM (SF-268) [%] | growth at 10 µM (NCI-H322M) [%] | growth at 10 µM (SK-OV-3) [%] | growth at 10 µM (MCF7) [%] | growth at 10 µM (RPMI-8226) [%] | growth at 10 µM [6] [%] | growth at 10 µM (MDA-MB-231) [%] | also measured
1 | C/C(=N\O)c1ccc(NC(=O)CSc2nnc(-c3ccccc3)n2-c2ccccc2)cc1 | 95.2 | 63.6 | 63 | 73.3 | 30.1 | 67.9 | 90.6 | 83.1 | 72.4 | 59.2 | 0.11 | 92.7 | 86.2 | 92.2 | 66.7 | 80.5 | 62.5 | 91.2 | 81.8 | 20.9 | growth at 10 µM (CAKI-1): 99.9%; inhibition in vivo at 280 µmol/kg (Rattus norvegicus [7]): 66%; growth at 10 µM (IGROV-1): 81.4%; growth at 10 µM [8]: 39.3%; growth at 10 µM (SW-620): 99.8%; growth at 10 µM (OVCAR-8): 90.8%
2 | COc1ccc(-c2nnc(SCC(=O)Nc3ccc(/C(C)=N/O)cc3)n2-c2ccccc2)cc1OC | 91.7 | 34.4 | 77 | 91.2 | -8.56 | 88.3 | 104 | 106 | 81.9 | -16.5 | 0.15 | 64.5 | 103 | 30.6 | 75.7 | 4.74 | 69.2 | 91.6 | 91.8 | 47.9 | growth at 10 µM (CAKI-1): 87.4%; inhibition in vivo at 280 µmol/kg (Rattus norvegicus [7]): 76%; growth at 10 µM (IGROV-1): 70.9%; growth at 10 µM [8]: 90.6%; growth at 10 µM (SW-620): 115%; growth at 10 µM (OVCAR-8): 42.8%
